# Source: ChEMBL document CHEMBL4477197, “Antitumor Activity of Spicatoside A by Modulation of Autophagy and Apoptosis in Human Colorectal Cancer Cells” (J Nat Prod, 2016)
# Calls of active or inactive are those of the source. The rule behind the calls is not given here.
# Legend:
# MDA-MB-231 = assay: Antiproliferative activity against human MDA-MB-231 cells after 24 to 72 hrs by SRB assay; type: functional, cell-based
# Procedure, shortened: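 Cells from ATCC were grown at 37 °C in 5% CO2, in RPMI 1640 (A549, HCT116, SNU-638) or DMEM (MDA-MB-231, SK-HEP-1, MRC5) with 10% FBS. They were seeded at 6 × 10^3 cells/well for 24 h, then exposed for 72 h. Cells were TCA-fixed, stained with 0.4% SRB, and read at 515 nm against day-zero plates. IC50 came from nonlinear regression, as means ± SD.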
# HCT-116 [1] = assay: Growth inhibition of human HCT116 cells after 24 hrs by SRB assay; type: functional, cell-based
# Procedure, shortened: (§1)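 SRB assay. Cells were seeded at 6 × 10^3/well, grown 24 h, then fixed as day-zero controls or treated 24 or 48 h. They were fixed with 10% TCA and stained with 0.4% SRB in 1% acetic acid; dye was dissolved in 10 mM Tris pH 10.0 and read at 515 nm. Proliferation was normalized to day zero and control, and IC50 came from nonlinear regression. n = 3.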
# HCT-116 [2] = assay: Induction of autophagy in human HCT116 cells assessed as accumulation of beclin 1 after 24 hrs by Western blot analysis; type: functional, cell-based
# Procedure, shortened: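 HCT116 cells were cultured 24 h with the indicated concentrations. Lysates were made in SDS buffer with NaF and orthovanadate and quantified by BCA; 10–30 μg protein was separated by 6–15% SDS-PAGE and transferred to PVDF. After 5% BSA blocking, blots were probed for LC3-II, beclin 1, p62, LAMP1 and cathepsin D, with ECL detection.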
# [3] = Inhibition of PI3K/Akt/mTOR in human HCT116 cells assessed as suppression of mTOR phosphorylation at Ser2448 at 10 to 30 uM after 24 hrs by Western blot analysis; type: cell-based
# Procedure, shortened: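 HCT116 cells (RPMI 1640, 10% FBS, 37 °C, 5% CO2) exposed to the compound for 24 h, then lysed in 2× SDS sample buffer with NaF and orthovanadate and boiled. BCA-normalised protein (10−30 μg) run on 6−15% SDS-PAGE and blotted to PVDF. Blocked in 5% BSA/PBS-Tween, probed for PI3K, PTEN, Akt and mTOR, and detected by ECL. Blots are representative of three determinations.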
# [4] = target: Mitogen-activated protein kinase; ERK1/ERK2 (Homo sapiens) (UniProt P27361+P28482); assay: Inhibition of ERK1/2 phosphorylation in human HCT116 cells after 24 hrs by Western blot analysis; type: cell-based
# HCT-116 [5] = assay: Growth inhibition of human HCT116 cells after 48 hrs by SRB assay; type: functional, cell-based; procedure, shortened: as §1
# HCT-116 [6] = assay: Induction of apoptosis in human HCT116 cells assessed as cell rounding after 48 hrs; type: functional, cell-based
# HCT-116 [7] = assay: Cell cycle arrest in human HCT116 cells assessed as accumulation at subG1 phase at 10 uM after 48 hrs by propidium iodide staining based flow cytometry; type: functional
# HCT-116 [8] = assay: Cell cycle arrest in human HCT116 cells assessed as accumulation at subG1 phase at 20 uM after 48 hrs by propidium iodide staining based flow cytometry; type: functional
# HCT-116 [9] = assay: Induction of apoptosis in human HCT116 cells at 10 uM after 48 hrs by Annexin V-FITC/propidium iodide staining based flow cytometry; type: functional
# Procedure, shortened: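 HCT116 cells were treated 48 h, then resuspended in binding buffer at 1 × 10^6 cells/mL. They were stained with annexin V-FITC and PI for 20 min at room temperature in the dark, diluted and analyzed immediately by flow cytometry for annexin V-positive cells. n = 3.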
# HCT-116 [10] = assay: Induction of apoptosis in human HCT116 cells assessed as downregulation of Bcl-2 levels at 10 to 30 uM after 48 hrs by Western blot analysis; type: functional, cell-based
# HCT-116 [11] = assay: Induction of autophagy in human HCT116 cells assessed as increase in LAMP1 expression at 30 uM at 24 hrs by Western blot analysis; type: functional, cell-based
# HCT-116 [12] = assay: Induction of apoptosis in human HCT116 cells assessed as PARP cleavage at 30 uM upto 48 hrs by Western blot analysis; type: functional, cell-based
# Procedure, shortened: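 Time course: HCT116 cells were exposed to 30 μM compound for 6, 12, 24, 36 and 48 h. LC3-II, beclin 1, cleaved caspase-8 and cleaved PARP were measured by Western blot (SDS-PAGE, PVDF, ECL) with β-actin as internal standard.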
# HCT-116 [13] = assay: Induction of autophagy in human HCT116 cells assessed as accumulation of LC3-2 at 30 uM after 24 hrs in presence of autophagy inhibitor 3-MA by Western blot analysis; type: functional, cell-based
# Procedure, shortened: (§2)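 HCT116 cells were pretreated 1 h with 2 mM 3-MA, then given 30 μM compound for a further 24 h. Whole-cell lysates were immunoblotted for LC3-II and cleaved PARP, with β-actin as loading standard and ECL detection. Blots are representative of three separate determinations.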
# HCT-116 [14] = assay: Induction of apoptosis in human HCT116 cells assessed as PARP cleavage at 30 uM after 24 hrs in presence of autophagy inhibitor 3-MA by Western blot analysis; type: functional, cell-based; procedure, shortened: as §2
# HCT-116 [15] = assay: Increase in LC3-2 levels in human HCT116 cells at 30 uM after 48 hrs in presence of z-IETD-FMK by Western blot analysis; type: functional, cell-based
# Procedure, shortened: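 HCT116 cells were cultured 48 h with 30 μM compound, with or without 20 μM z-IETD-FMK. Lysates were made in SDS loading buffer and 10–30 μg protein was resolved by 6–15% SDS-PAGE and transferred to PVDF. Blots were probed for cleaved caspase-8, beclin 1, cleaved beclin 1 and LC3-II, and detected by ECL.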
# HCT-116 [16] = assay: Antitumor activity against human HCT116 cells xenografted in BALB/c-nu mouse assessed as inhibition of tumor volume at 2.5 mg/kg, ip administered three times per week for 28 days measured every 3 to 4 days of dosing relative to control; type: functional; settings: HCT-116, ip
# Procedure, shortened: (§3)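 HCT116 cells (2 × 106 in 200 μL medium) injected subcutaneously into the right flank of nude mice; at ~200 mm3, mice randomized into groups of five. Compound at 2.5 or 5 mg/kg, dissolved in normal saline with 0.5% Tween 80, given ip three times weekly for 28 days; vehicle controls got equal volume. Tumor volume measured by caliper every 3–4 days.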
# HCT-116 [17] = assay: Antitumor activity against human HCT116 cells xenografted in BALB/c-nu mouse assessed as inhibition of tumor volume at 5 mg/kg, ip administered three times per week for 28 days measured every 3 to 4 days of dosing relative to control; type: functional; settings: HCT-116, ip; procedure, shortened: as §3
# Mus musculus = assay: Induction of PARP cleavage in human HCT116 cells xenografted in BALB/c-nu mouse at 2.5 to 5 mg/kg, ip administered three times per week for 28 days measured post dosing by Western blot analysis; type: functional, organism-based
# Procedure, shortened: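 Excised xenograft tumors (2.5 or 5 mg/kg ip, three times weekly for 28 days) were frozen. Portions were thawed on ice and homogenized in Complete Lysis Buffer, then protein was quantified. Cleaved PARP was detected by Western blot with β-actin as internal standard; blots shown are representative of three determinations.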
# Mitogen-activated protein kinase; ERK1/ERK2 (Homo sapiens), sequence (P27361 whole entry, looked up): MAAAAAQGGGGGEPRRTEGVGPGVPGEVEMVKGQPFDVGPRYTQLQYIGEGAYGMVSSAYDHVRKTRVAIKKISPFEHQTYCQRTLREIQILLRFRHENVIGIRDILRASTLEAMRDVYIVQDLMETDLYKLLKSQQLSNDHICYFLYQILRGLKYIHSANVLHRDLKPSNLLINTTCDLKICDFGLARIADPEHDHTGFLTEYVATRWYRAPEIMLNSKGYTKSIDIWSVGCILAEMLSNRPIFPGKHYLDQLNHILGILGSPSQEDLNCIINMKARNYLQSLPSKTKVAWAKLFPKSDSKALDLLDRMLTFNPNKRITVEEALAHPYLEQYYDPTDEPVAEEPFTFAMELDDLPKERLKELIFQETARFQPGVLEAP
# Mitogen-activated protein kinase; ERK1/ERK2 (Homo sapiens), sequence (P28482 whole entry, looked up): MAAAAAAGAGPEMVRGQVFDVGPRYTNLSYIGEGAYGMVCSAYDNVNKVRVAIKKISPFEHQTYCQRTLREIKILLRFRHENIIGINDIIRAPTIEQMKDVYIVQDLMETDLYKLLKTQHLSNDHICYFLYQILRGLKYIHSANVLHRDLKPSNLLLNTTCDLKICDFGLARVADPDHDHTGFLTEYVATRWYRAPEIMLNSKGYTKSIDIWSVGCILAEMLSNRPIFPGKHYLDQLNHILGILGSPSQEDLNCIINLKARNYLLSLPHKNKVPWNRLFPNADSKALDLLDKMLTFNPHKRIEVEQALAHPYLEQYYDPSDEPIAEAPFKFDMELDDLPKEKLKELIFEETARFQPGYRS
structure (smiles),measurement,setting,value
C[C@H]1CC[C@@]2(OC1)O[C@H]1C[C@H]3[C@@H]4CC=C5C[C@@H](O)C[C@@H](O[C@@H]6O[C@H](C)[C@H](O)[C@H](O[C@@H]7OC[C@@H](O)[C@H](O)[C@H]7O)[C@H]6O[C@@H]6O[C@H](CO)[C@@H](O)[C@H](O)[C@H]6O)[C@]5(C)[C@H]4CC[C@]3(C)[C@H]1[C@@H]2C,IC50,MDA-MB-231,29.6 µM
same,growth inhibition (GI),HCT-116 [1],Dose-dependent effect
same,IC50,"HCT-116 [1]; HCT-116, 24 h",28.9 µM
same,Activity,HCT-116 [2],Dose-dependent effect
same,inhibition,[3],Active
same,inhibition,[4],Dose-dependent effect
same,growth inhibition (GI),HCT-116 [5],Dose-dependent effect
same,IC50,"HCT-116 [5]; HCT-116, 48 h",20.9 µM
same,Activity,HCT-116 [6],Active
same,Activity,HCT-116 [7],5.52%
same,Activity,HCT-116 [8],12.56%
same,Activity,HCT-116 [9],13.42%
same,Activity,HCT-116 [10],Active
same,Activity,HCT-116 [11],Active
same,Activity,HCT-116 [12],Active
same,Activity,HCT-116 [13],inactive
same,Activity,HCT-116 [14],Active
same,Activity,HCT-116 [15],Active
same,inhibition in vivo at 2.5 mg/kg,HCT-116 [16],38.8%
same,inhibition in vivo at 5 mg/kg,HCT-116 [17],57.5%
same,Activity,Mus musculus,Active
